From ChEMBL document CHEMBL4613319, “Novel Dithiolane-Based Ligands Combining Sigma and NMDA Receptor Interactions as Potential Neuroprotective Agents” (ACS Med Chem Lett, 2020)
One block for each compound: values may come before it. Calls of active or inactive are those of the source. The rule behind the calls is not given here.

Tests used:
[1] = molecular target: Sigma non-opioid intracellular receptor 1 (Homo sapiens, UniProt Q99720); assay: Displacement of [3H]-pentazocine from human Sigma 1 receptor by radioligand displacement assay
Outline: (§1)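 S1R labelled selectively with [3H]-(+)pentazocine in a radioligand displacement assay. Affinity is expressed as inhibition constant (Ki).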

[2] = molecular target: Sigma intracellular receptor 2 (Homo sapiens, UniProt Q5BJF2); assay: Displacement of [3H]-ditolylguanidine from human Sigma 2 receptor by radioligand displacement assay
Outline: (§2)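 Radioligand displacement with [3H]-ditolylguanidine as the S2R label. Cold (+)-pentazocine is included to mask S1R sites. Results are reported as Ki.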

[3] = Displacement of [3H][…]-DTG from sigma 2 receptor in guinea pig brain cortex membranes after 150 mins by liquid scintillation counter method; format: cell membranes, Cavia porcellus; outline: as §2
[4] = species on record: Cavia porcellus; assay: Selectivity index, ratio of Ki for sigma 1 receptor in guinea pig brain cortex membranes to Ki for sigma 2 receptor in guinea pig brain cortex membranes; format: cell membranes
[5] = test system: SH-SY5Y; assay: Neuroprotective activity against rotenone-induced cell death in human SH-SY5Y cells at 1 uM incubated for 24 hrs by MTT assay; format: functional, cell-based
Outline: (§3)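 Rotenone 25 μM is the toxic insult to SH-SY5Y cells, with test compound at 1.0 or 5.0 μM. Protection is reported as % cell viability, mean ± SD of three independent experiments.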

[6] = test system: SH-SY5Y; assay: Neuroprotective activity against rotenone-induced cell death in human SH-SY5Y cells at 5 uM incubated for 24 hrs by MTT assay; format: functional, cell-based; outline: as §3
[7] = test system: SH-SY5Y; assay: Neuroprotective activity against rotenone-induced cell death in human SH-SY5Y cells at 5 uM in presence of PB212 incubated for 24 hrs by MTT assay; format: functional, cell-based
Outline: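 SH-SY5Y cells receive rotenone 25 μM plus the S1R antagonist PB212 (5 μM) and compound at 1.0 or 5.0 μM. Output is % cell viability, mean ± SD of three independent experiments.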

[8] = test system: SH-SY5Y; assay: Neuroprotective activity against NMDA-induced cell death in human SH-SY5Y cells at 0.1 to 0.5 uM incubated for 24 hrs by MTT assay relative to control; format: functional
[9] = test system: SH-SY5Y; assay: Neuroprotective activity against NMDA-induced cell death in human SH-SY5Y cells at 5 uM incubated for 24 hrs by MTT assay; format: functional, cell-based
Outline: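 SH-SY5Y neuroblastoma cells are incubated 24 h with NMDA 250 μM and compound at 0.1, 0.5, 1.0 or 5.0 μM. Memantine serves as positive control. Read-out is % cell viability, mean ± SD of three independent experiments.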

[10] = molecular target: T1, Glutamate NMDA receptor (Rattus norvegicus) (UniProt P35439+Q00959+Q00960+Q00961+Q62645+Q8VHN2+Q9R1M7); assay: Negative allosteric modulator of NMDA receptor assessed as NMDA-induced current in Sprague-Dawley rat Primary cortical neuron at 0.1 uM by whole cell patch clamp method relative to control; format: cell-based; conditions: Cortical neurone
Outline: (§4)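 Whole-cell patch clamp on cortical neurons in primary culture. Currents are evoked by NMDA 100 μM plus glycine 1 μM, with the compound applied at increasing concentrations. The effect is expressed as % of the control current, mean ± SE of n cells.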

[11] = molecular target: T1, Glutamate NMDA receptor (Rattus norvegicus); assay: Negative allosteric modulator of NMDA receptor assessed as NMDA-induced current in Sprague-Dawley rat Primary cortical neuron at 1 uM by whole cell patch clamp method relative to control; format: cell-based; conditions: Cortical neurone; outline: as §4
[12] = molecular target: T1, Glutamate NMDA receptor (Rattus norvegicus); assay: Negative allosteric modulator of NMDA receptor assessed as NMDA-induced current in Sprague-Dawley rat Primary cortical neuron at 10 uM by whole cell patch clamp method relative to control; format: cell-based; conditions: Cortical neurone; outline: as §4
[13] = test system: SH-SY5Y; assay: Neuroprotective activity against NMDA-induced cell death in human SH-SY5Y cells at 0.5 to 1 uM incubated for 24 hrs by MTT assay relative to control; format: functional
[14] = molecular target: Sigma non-opioid intracellular receptor 1 (Cavia porcellus, UniProt Q60492); assay: Displacement of [3H](+)-pentazocine from sigma 1 receptor in guinea pig brain cortex membranes after 150 mins by scintillation counting analysis; format: cell membranes; outline: as §1
[15] = test system: SH-SY5Y; assay: Neuroprotective activity against oligomycin-induced cell death in human SH-SY5Y cells at 5 uM incubated for 24 hrs by MTT assay relative to control; format: functional
Outline: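 SH-SY5Y cells were exposed to oligomycin (2.5 μM) as the toxic stimulus in the presence of test compound. Protection was scored as % cell viability.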

[16] = test system: SH-SY5Y; assay: Neuroprotective activity against NMDA-induced cell death in human SH-SY5Y cells at 0.1 uM in presence of PB212 incubated for 24 hrs by MTT assay; format: functional, cell-based
Outline: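 SH-SY5Y cells are exposed to NMDA 250 μM together with compound at 0.1 μM. This is done with and without the S1R antagonist PB212 (5 μM). Data are % cell viability, mean ± SD of three independent experiments.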

Chain of Sigma non-opioid intracellular receptor 1 (Homo sapiens, UniProt Q99720) (Q99720 whole entry): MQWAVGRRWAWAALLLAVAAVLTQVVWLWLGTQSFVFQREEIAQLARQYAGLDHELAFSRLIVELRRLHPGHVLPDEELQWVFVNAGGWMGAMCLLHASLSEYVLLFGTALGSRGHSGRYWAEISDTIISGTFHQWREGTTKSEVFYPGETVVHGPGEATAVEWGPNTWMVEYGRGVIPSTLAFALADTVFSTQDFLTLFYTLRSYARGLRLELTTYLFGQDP
Chain of Sigma intracellular receptor 2 (Q5BJF2 whole entry): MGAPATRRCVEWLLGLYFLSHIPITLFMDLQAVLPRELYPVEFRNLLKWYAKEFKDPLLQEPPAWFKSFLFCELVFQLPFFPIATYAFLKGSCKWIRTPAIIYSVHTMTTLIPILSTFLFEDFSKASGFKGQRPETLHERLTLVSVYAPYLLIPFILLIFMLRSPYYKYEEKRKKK
Chain of Sigma non-opioid intracellular receptor 1 (Cavia porcellus, UniProt Q60492) (Q60492 whole entry): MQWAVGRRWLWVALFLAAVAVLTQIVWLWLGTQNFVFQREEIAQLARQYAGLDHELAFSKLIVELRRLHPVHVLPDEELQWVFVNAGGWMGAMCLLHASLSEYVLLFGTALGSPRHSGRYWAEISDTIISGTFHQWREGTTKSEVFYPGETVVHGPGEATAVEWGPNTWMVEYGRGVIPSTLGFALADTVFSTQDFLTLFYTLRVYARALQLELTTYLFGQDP

SMILES: c1ccc(CC2CCN(C[C@H]3CS[C@@]4(CCCCc5ccccc54)S3)CC2)cc1
- Ki [1]: 195 nM
- Ki [2]: 158 nM

SMILES: O=C(O)C(=O)O.c1ccc(CN2CCN(CC3COC4(CCCCC4)O3)CC2)cc1 (configuration not stated)
- Ki [3]: 35 nM
- Ratio Ki [4]: 47
- Activity [5]: Active
- Activity [6]: Active
- Activity [7]: inactive
- Activity [8]: >85%
- Activity [9]: inactive
- inhibition [10]: 34%
- inhibition [11]: 18%
- inhibition [12]: 110%

SMILES: O=C(O)C(=O)O.c1ccc(CC2CCN(CC3CSCS3)CC2)cc1 (configuration not stated)
- Ki [1]: 0.5 nM
- Ki [2]: 12 nM
- Activity [13]: 72 - 75%
- Activity [9]: inactive

SMILES: c1ccc(CC2CCN(C[C@@H]3CS[C@]4(CCCc5ccccc54)S3)CC2)cc1
- Ki [1]: 129 nM
- Ki [2]: 93 nM

SMILES: c1ccc(CC2CCN(C[C@@H]3CS[C@@]4(CCCCc5ccccc54)S3)CC2)cc1
- Ki [1]: 68 nM
- Ki [2]: 107 nM

SMILES: C[C@]1(c2ccccc2)SC[C@H](CN2CCC(Cc3ccccc3)CC2)S1
- Ki [1]: 68 nM
- Ki [2]: 85 nM

SMILES: O=C(O)C(=O)O.c1ccc(CN2CCN(CC3CSC4(CCCCC4)O3)CC2)cc1 (configuration not stated)
- Ki [14]: 1.3 nM
- Ki [3]: 91 nM
- Ratio Ki [4]: 72
- Activity [5]: Active
- Activity [6]: Active
- Activity [7]: inactive
- Activity [15]: >60%
- Activity [13]: 72 - 75%
- Activity [9]: inactive

SMILES: c1ccc(CC2CCN(CC3CSC4(S3)c3ccccc3-c3ccccc34)CC2)cc1 (configuration not stated)
- Ki [1]: 54 nM
- Ki [2]: 71 nM

SMILES: O=C(O)C(=O)O.O=C(O)C(=O)O.c1ccc(CN2CCN(CC3CSCS3)CC2)cc1 (configuration not stated)
- Ki [1]: 2.1 nM
- Ki [2]: 90 nM
- Activity [5]: Active
- Activity [7]: inactive
- Activity [8]: >85%
- Activity [9]: inactive
- Activity [16]: inactive

SMILES: c1ccc(CC2CCN(C[C@H]3CS[C@]4(CCc5ccccc54)S3)CC2)cc1
- Ki [1]: 107 nM
- Ki [2]: 65 nM

SMILES: CC12CC3CC(C)(C1)CC(N)(C3)C2
- Activity [9]: inactive

SMILES: c1ccc(CC2CCN(C[C@@H]3CS[C@]4(CCc5ccccc54)S3)CC2)cc1
- Ki [1]: 71 nM
- Ki [2]: 30 nM

SMILES: C[C@]1(c2ccccc2)SC[C@@H](CN2CCC(Cc3ccccc3)CC2)S1
- Ki [1]: 76 nM
- Ki [2]: 63 nM

SMILES: O=C(O)C(=O)O.c1ccc(CC2CCN(CC3CSC4(CCCCC4)S3)CC2)cc1 (configuration not stated)
- Ki [14]: 12 nM
- Ki [3]: 5 nM
- Activity [5]: Active
- Activity [7]: inactive
- Activity [8]: >85%
- Activity [9]: inactive

Next, values leading:

- Ki [1]: 2 nM
- Ki [2]: 0.59 nM
SMILES: CC1(C)SCC(CN2CCC(Cc3ccccc3)CC2)S1 (configuration not stated)

- Ki [1]: 5.4 nM
- Ki [2]: 182 nM
SMILES: CC1(C)OCC(CN2CCN(Cc3ccccc3)CC2)O1 (configuration not stated)

- Ki [1]: 4.2 nM
- Ki [2]: 3 nM
SMILES: c1ccc(CC2CCN(CC3CSC4(CCCC4)S3)CC2)cc1 (configuration not stated)

- Ki [1]: 0.6 nM
- Ki [2]: 3.3 nM
SMILES: CC1(C)SCC(CN2CCN(Cc3ccccc3)CC2)S1 (configuration not stated)

- Ki [1]: 0.6 nM
- Ki [2]: 6.2 nM
SMILES: CC1(C)OCC(CN2CCC(Cc3ccccc3)CC2)O1 (configuration not stated)

- Ki [1]: 52 nM
- Ki [2]: 87 nM
SMILES: c1ccc(CC2CCN(C[C@@H]3CS[C@@]4(CCCc5ccccc54)S3)CC2)cc1

- Ki [1]: 1.7 nM
- Ki [2]: 8.1 nM
SMILES: c1ccc(CC2CCN(CC3CSC4(CCCCCC4)S3)CC2)cc1 (configuration not stated)
